Key:
Type in all cases: functional
Settings in all cases: TLX-5, ip, 72 h, route intraperitoneal
[1] = Antitumor activity against mouse TLX5 cells allografted in CBA/LAC mouse assessed as increase in life span at 12.5 mg/kg, ip from day 3 to 7 from tumor inoculation relative to control
In short: (§1)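 TLX5 lymphoma cells implanted subcutaneously in the inguinal region of female CBA/LAC mice. Drug given as a freshly made solution in acetone–arachis oil 10/90 (v:v), intraperitoneally once daily from day 3 to 7 after tumour inoculation. Five animals per dose level, ten controls. Read-out was %ILS over controls, with analysis of variance used for significance.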

[2] = Antitumor activity against mouse TLX5 cells allografted in CBA/LAC mouse assessed as increase in life span at 100 mg/kg, ip from day 3 to 7 from tumor inoculation relative to control; in short: as §1
[3] = Antitumor activity against mouse TLX5 cells allografted in CBA/LAC mouse assessed as increase in life span at 25 mg/kg, ip from day 3 to 7 from tumor inoculation relative to control; in short: as §1
[4] = Antitumor activity against mouse TLX5 cells allografted in CBA/LAC mouse assessed as increase in life span at 400 mg/kg, ip from day 3 to 7 from tumor inoculation relative to control; in short: as §1
[5] = Antitumor activity against mouse TLX5 cells allografted in CBA/LAC mouse assessed as increase in life span at 50 mg/kg, ip from day 3 to 7 from tumor inoculation relative to control; in short: as §1
[6] = Antitumor activity against mouse TLX5 cells allografted in CBA/LAC mouse assessed as increase in life span at 200 mg/kg, ip from day 3 to 7 from tumor inoculation relative to control; in short: as §1
[7] = Antitumor activity against mouse TLX5 cells allografted in CBA/LAC mouse assessed as increase in life span at 6.25 mg/kg, ip from day 3 to 7 from tumor inoculation relative to control; in short: as §1
[8] = Antitumor activity against mouse TLX5 cells allografted in CBA/LAC mouse assessed as increase in life span at 3.12 mg/kg, ip from day 3 to 7 from tumor inoculation relative to control; in short: as §1
[9] = Antitumor activity against mouse TLX5 cells allografted in CBA/LAC mouse assessed as increase in life span at 800 mg/kg, ip from day 3 to 7 from tumor inoculation relative to control; in short: as §1
[10] = Antitumor activity against mouse TLX5 cells allografted in CBA/LAC mouse assessed as increase in life span at 10 mg/kg, ip from day 3 to 7 from tumor inoculation relative to control; in short: as §1
[11] = Antitumor activity against mouse TLX5 cells allografted in CBA/LAC mouse assessed as increase in life span at 160 mg/kg, ip from day 3 to 7 from tumor inoculation relative to control; in short: as §1
[12] = Antitumor activity against mouse TLX5 cells allografted in CBA/LAC mouse assessed as increase in life span at 20 mg/kg, ip from day 3 to 7 from tumor inoculation relative to control; in short: as §1
[13] = Antitumor activity against mouse TLX5 cells allografted in CBA/LAC mouse assessed as increase in life span at 40 mg/kg, ip from day 3 to 7 from tumor inoculation relative to control; in short: as §1
[14] = Antitumor activity against mouse TLX5 cells allografted in CBA/LAC mouse assessed as increase in life span at 80 mg/kg, ip from day 3 to 7 from tumor inoculation relative to control; in short: as §1
[15] = Antitumor activity against mouse TLX5 cells allografted in CBA/LAC mouse assessed as increase in life span at 5 mg/kg, ip from day 3 to 7 from tumor inoculation relative to control; in short: as §1
[16] = Antitumor activity against mouse TLX5 cells allografted in CBA/LAC mouse assessed as increase in life span at 2.5 mg/kg, ip from day 3 to 7 from tumor inoculation relative to control; in short: as §1

Compound | ILS at 12.5 mg/kg [1] | ILS at 100 mg/kg [2] | ILS at 25 mg/kg [3] | ILS at 400 mg/kg [4] | ILS at 50 mg/kg [5] | ILS at 200 mg/kg [6] | ILS at 6.25 mg/kg [7] | ILS at 3.12 mg/kg [8] | ILS at 800 mg/kg [9] | ILS at 10 mg/kg [10] | ILS at 160 mg/kg [11] | ILS at 20 mg/kg [12] | ILS at 40 mg/kg [13] | ILS at 80 mg/kg [14] | ILS at 5 mg/kg [15] | ILS at 2.5 mg/kg [16]
CN(C)/N=N/c1ccc(C(=O)N/N=C/c2ccccc2)cc1 | 26% | 36% | 24% | -26% | 49% | 1.8% | – | – | – | – | – | – | – | – | – | –
CN(C)/N=N/c1ccc(S(=O)(=O)N(CCCl)CCCl)cc1 | -1% | -3.7% | 0% | – | 2.9% | – | -3.7% | -3.7% | – | – | – | – | – | – | – | –
CN(C)/N=N/c1ccc(C(=O)NNC(O)c2ccc([N+](=O)[O-])cc2)cc1 (stereo not drawn) | – | 74% | 6.5% | 71% | 12% | 83% | – | – | 44% | – | – | – | – | – | – | –
CCOc1ccc(/C=N/NC(=O)c2ccc(/N=N/N(C)C)cc2)cc1 | 0% | 50% | 13% | 63% | 29% | 65% | – | – | – | – | – | – | – | – | – | –
CN(C)/N=N/c1ccc(C(N)=O)cc1 | 14% | 47% | 55% | -61% | 51% | 3.9% | – | – | – | – | – | – | – | – | – | –
CN(C)/N=N/c1ccc(S(=O)(=O)N(C)C)cc1 | 0% | 34% | 7.5% | – | 9.4% | -36% | – | – | – | – | – | – | – | – | – | –
CN(C)/N=N/c1ccc(C(=O)N=[N+]=[N-])cc1 | 4.6% | 51% | 21% | – | 46% | -72% | -1% | – | – | – | – | – | – | – | – | –
CN(C)/N=N/c1ccc(C(=O)N/N=C/c2ccc(Cl)cc2)cc1 | 4.6% | 44% | 14% | -23% | 40% | 51% | – | – | – | – | – | – | – | – | – | –
CN(C)/N=N/c1ccc(S(=O)(=O)Nn2cnnc2)cc1 | 0.9% | 4.6% | 4.6% | 14% | 0.9% | 16% | – | – | – | – | – | – | – | – | – | –
CCCNC(=O)NNC(=O)c1ccc(/N=N/N(C)C)cc1 | -1% | 44% | 10% | -44% | 61% | 49% | – | – | – | – | – | – | – | – | – | –
COc1ccc(/C=N/NC(=O)c2ccc(/N=N/N(C)C)cc2)c(OC)c1 | 1.9% | 52% | 19% | -33% | 48% | 35% | – | – | – | – | – | – | – | – | – | –
CN(C)/N=N/c1ccc(C(=O)Nn2cnnc2)cc1 | -1% | 49% | 32% | -14% | 47% | 28% | – | – | – | – | – | – | – | – | – | –
CN(C)/N=N/c1ccc(C(=O)NN)cc1 | – | – | – | – | – | – | – | – | – | 59% | -46% | 55% | 57% | 44% | – | –
CN(C)/N=N/c1ccc(C(=O)N/N=C/c2ccc(Br)cc2)cc1 | 7.6% | 52% | 21% | -35% | 52% | 60% | – | – | – | – | – | – | – | – | – | –
CCCN(CCC)NC(=O)c1ccc(/N=N/N(C)C)cc1 | – | – | – | – | – | – | – | – | – | 0% | – | 20% | -32% | – | -3.7% | -3.7%
CCNC(=S)NNC(=O)c1ccc(/N=N/N(C)C)cc1 | -1% | 55% | 16% | – | 18% | -31% | – | – | – | – | – | – | – | – | – | –
CCO/C=N/NC(=O)c1ccc(/N=N/N(C)C)cc1 | 13% | -27% | 30% | – | 43% | – | – | – | – | – | – | – | – | – | – | –
CN(C)/N=N/c1ccc(C(=O)N/N=C/c2ccc([N+](=O)[O-])cc2)cc1 | -1% | 16% | -1% | 20% | 8.7% | 26% | – | – | – | – | – | – | – | – | – | –
CN(C)/N=N/c1ccc(C(=O)N/N=C/c2ccccc2[N+](=O)[O-])cc1 | 44% | 51% | 40% | 59% | 49% | 57% | – | – | – | – | – | – | – | – | – | –
CN(C)/N=N/c1ccc(C(=O)N/N=C/c2ccc(I)cc2)cc1 | 11% | 54% | 15% | – | 40% | -38% | – | – | – | – | – | – | – | – | – | –

Source: ChEMBL document CHEMBL3244380, “Preparation and antitumor activity of 1-aryl-3,3-dimethyltriazene derivatives” (1977)
